Compound activity from PubChem BioAssay.
Tb MetRS inh = Trypanosoma brucei MetRS inhibition. purified T. brucei MetRS, ATP depletion, Kinase-Glo luminescence. inhibition, % at 11.9 µM. hit rate 0.4% among 360,000;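 active means inhibition above a per-plate cutoff of the control wells' mean inhibition plus 3 SD, cut at about 5.5% in these data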
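assay system = parasite MetRS enzyme | timing = 15 min preincubation, 2 h reaction, all 25 °C | evaluation = percent inhibition relative to median high and low control wells | medium = HEPES buffer containing pyrophosphatase, BSA, spermine, DTT | compound = single dose, 11.9 µM final nominal, 0.9% final DMSO | detection = Kinase-Glo luminescence, ATP depletion format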
HNF4A DNA FP = change in binding of human HNF4 alpha to DNA; P41235; AID 1224865; hit rate 0.3% among 360,000; activity change, % at 10 µM; HNF4a-FITC DNA binding, fluorescence polarization, 1 h; in the data active means activity change above about 30%, passing the limit was not always enough
Rpn11 inh = blocks the human proteasome subunit Rpn11. human 26S proteasome, Ub4-pepOG fluorescence polarization; 20S core pre-blocked with epoxomicin. hit rate 0.59% among 360,000. inhibition, % at 20 µM. O00487;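 active means inhibition at 20 µM, scaled to each plate's controls, above about 33%, limit read from the data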
Target sequence (O00487 whole entry, looked up): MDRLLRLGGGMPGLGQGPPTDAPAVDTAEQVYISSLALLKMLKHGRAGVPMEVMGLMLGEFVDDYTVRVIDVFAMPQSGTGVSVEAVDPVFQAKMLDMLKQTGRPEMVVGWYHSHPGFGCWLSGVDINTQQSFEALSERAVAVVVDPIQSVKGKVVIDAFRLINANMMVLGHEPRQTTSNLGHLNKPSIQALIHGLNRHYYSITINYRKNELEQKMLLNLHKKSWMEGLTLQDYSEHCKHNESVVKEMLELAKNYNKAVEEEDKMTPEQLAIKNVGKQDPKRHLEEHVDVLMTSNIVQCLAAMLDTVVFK
Neddylation inh = cullin neddylation inhibition | TR-FRET cullin neddylation, biochemical | AID 651699 | hit rate 0.58% among 360,000 | P61081+Q13564 | inhibition, % at 25 µM; in the data active means inhibition above about 36%
CSN deneddyl inh = inhibitors of human CSN-mediated cullin deneddylation | Q92905 | Purified CSN, SCF-Nedd8-OG deneddylation, fluorescence polarization | inhibition, % at 12.5 µM | hit rate 0.38% among 360,000;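 active means pattern-corrected inhibition above about 35%, with an unprinted fluorescence ratio check between 0.5 and 1.5, limit read from the data, passing the limit was not always enough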
Target sequence (Q92905 whole entry, looked up, one chain of several): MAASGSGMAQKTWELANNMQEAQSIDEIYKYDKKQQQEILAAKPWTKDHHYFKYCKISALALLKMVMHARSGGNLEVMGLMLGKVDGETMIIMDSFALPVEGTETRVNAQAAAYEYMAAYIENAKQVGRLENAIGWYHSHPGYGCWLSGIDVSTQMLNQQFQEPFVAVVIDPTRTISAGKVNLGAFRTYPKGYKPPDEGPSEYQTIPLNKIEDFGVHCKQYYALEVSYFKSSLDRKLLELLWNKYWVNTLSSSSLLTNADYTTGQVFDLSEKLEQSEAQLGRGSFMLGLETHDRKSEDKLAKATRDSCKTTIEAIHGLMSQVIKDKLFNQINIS
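assay system = purified human Csn5 enzyme expressed in HEK293T cells | amount = 0.24 nM enzyme | buffer or medium = Tris/NaCl/DTT buffer, pH 7.5 | reagent = 10 nM SCFSkp2-Nedd8OG | compound = one concentration, 12.5 µM, 0.25% DMSO | times = 90 min reaction at room temperature | signal = FP | read-out basis = % inhibition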
PREPL inhibitor = human PREPL enzyme inhibition; Q4J6C6; recombinant PREPL, fluorescence polarization activity-based probe; inhibition, % at 5.96 µM; hit rate 0.68% among 320,000; in the data active means inhibition above about 43%
Rpn11 inh conf = confirmation of human proteasome Rpn11 inhibitors. shares compounds with Rpn11 inh. purified human 26S proteasome, Ub4-pepOG fluorescence polarization; proteasome pretreated with epoxomicin. inhibition, % at 20 µM. hit rate 29% among 1,900. AID 602318
MMP-2 counter-1 = blocks human MMP-2, flagging nonselective RPN11 hits | shares compounds with Rpn11 inh | recombinant MMP-2, FRET peptide cleavage fluorescence | inhibition, % at 20 µM | hit rate 4% among 1,900 | AID 602330;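 further: human MMP-2 activated beforehand with APMA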
Thrombin FP = blocks bovine thrombin, flagging nonselective RPN11 hits | inhibition, % at 20 µM | hit rate 13% among 1,900 | bovine thrombin cleavage of Ub4-pepOG, fluorescence polarization | shares compounds with Rpn11 inh;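 active means mean inhibition at least 40% at 20 µM, or signal 3 deviations below plate average, so some actives read negative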
TbMetRS confirm = Trypanosoma brucei MetRS inhibition confirmed; T. brucei MetRS enzyme, luminescence (ATP depletion); hit rate 93% among 1,400; AID 624412; shares compounds with Tb MetRS inh; inhibition, % at 11.9 µM; in the data active means inhibition above about 7%
Jurkat cytotox = counter-screen for T. brucei MetRS inhibitors: Jurkat cell cytotoxicity; inhibition, % at 8.3 µM; AID 624413; hit rate 12% among 1,400; Jurkat cells viability, ATP luminescence; shares compounds with Tb MetRS inh; in the data active means inhibition above about 15%
Tb MetRS inh FP = orthogonal test for Trypanosoma brucei MetRS inhibitors; inhibition, % at 11.9 µM; AID 651607; shares compounds with Tb MetRS inh; purified T. brucei MetRS, fluorescence polarization; hit rate 44% among 1,400; in the data active means inhibition above about 17%
Neddyl inh conf = cullin neddylation inhibition, confirmation; shares compounds with Neddylation inh; hit rate 13% among 1,800; TR-FRET cullin neddylation biochemical assay; calls only at 25 µM;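 further: neddylation substrate is the cullin 1 ring ligase complex with SKP2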
CSN5 deneddyl = validation of inhibitors of human CSN-mediated cullin deneddylation | inhibition, % at 16.6 µM | shares compounds with CSN deneddyl inh | AID 720654 | Csn5 deneddylation of SCF-Nedd8OG, fluorescence polarization, 90 min | hit rate 62% among 540; in the data active means inhibition above about 50%
MMP-2 counter-2 = blocks human MMP-2 in a CSN deneddylation counter-screen | inhibition, % at 16.6 µM | AID 720655 | recombinant MMP-2, FRET substrate fluorescence, 60 min | shares compounds with CSN deneddyl inh | hit rate 33% among 540;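 active means corrected plate-normalized z-score of 5 or more, or -5 or less, or inhibition of 15% or more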
Thrombin cntr = counter-screen for CSN deneddylation inhibitors: bovine thrombin inhibition | bovine thrombin cleavage of Ub4-pepOG, fluorescence polarization | hit rate 49% among 540 | inhibition, % at 16.6 µM | shares compounds with CSN deneddyl inh | AID 720656;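 active means inhibition at or above a set limit, with a fluorescence interference ratio between 0.5 and a set maximum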
A number is an active result; – = inactive; · = no result shown; + = active, no number. Rows were chosen to be rich in hits. Some 2.4% of all compounds tested hit in one or more screens of this group. Unless noted, no stated cut-off is given here; in the data, active means inhibition above about 40%; inactive means the rest.

SMILES	Tb MetRS inh	HNF4A DNA FP	Rpn11 inh	Neddylation inh	CSN deneddyl inh	PREPL inhibitor	Rpn11 inh conf	MMP-2 counter-1	Thrombin FP	others
C/C(CCc1oc2ccccc2c1-c1ccc(C)o1)=N/O	–	–	–	–	–	–	·	·	·
Cc1ccc(C)c(NC(=O)CSc2nc3nc(-c4cccs4)cc(C(F)(F)F)c3c(=O)[nH]2)c1	–	–	–	–	–	–	·	·	·
CC(C)c1ccc(O)c(=O)cc1	–	–	–	–	–	·	·	·	·
O=C(CN1C(=O)/C(=C/c2ccc(F)cc2)SC1=S)N1CCN(CCc2ccccn2)CC1	–	–	41.7	–	–	–	–	–	–
CCCCc1cc(=O)oc2cc(C)cc(OCC(=O)Nc3cccnc3)c12	–	–	70.0	·	–	–	–	–	–
COc1ccc(C2C(C#N)=C(N)Oc3cc(O)ccc32)cc1Cl (stereo unspecified)	–	–	58.9	48.4	–	–	–	–	–	Neddyl inh conf=–
S=c1[nH]nc(-c2cc(-c3ccccc3)n[nH]2)n1/N=C/c1ccc(Cl)c(Cl)c1	–	–	58.5	82.7	71.6	–	54.7	–	–	Neddyl inh conf=–
C#CCOc1ccc(C2C(C#N)=C(N)Oc3cc(O)ccc32)cc1 (stereo unspecified)	–	–	52.5	56.2	–	–	–	–	–	Neddyl inh conf=–
O=C(Nc1ccc(F)c(Cl)c1)c1cc(C2CCCN(C(=O)CCc3ccccc3)C2)on1 (stereo unspecified)	–	–	–	–	–	·	·	·	·
Cc1ccn2c(Cc3ccccc3)c(-c3ccc(F)cc3)nc2c1	–	–	–	–	–	·	·	·	·
Cc1ccc(NC(=S)N/N=C/c2cccn2Cc2ccccc2F)cc1	–	–	–	–	–	–	·	·	·
CCNc1ccc(Br)cc(C(=O)/C=C/c2ccc3c(c2)OCO3)c1=O	–	–	70.6	–	47.4	–	–	–	–	CSN5 deneddyl=70.8;MMP-2 counter-2=–;Thrombin cntr=24.1
CCCCNC(=O)c1nc(-c2cc3ccccc3[nH]2)oc1-c1ccccc1	–	–	·	·	–	·	·	·	·
Nc1c(C(=O)N/N=C/c2cccnc2)oc2nc(-c3ccccc3)cc(-c3ccco3)c12	–	–	62.1	37.2	–	–	–	–	+	Neddyl inh conf=–
Cc1cc(C)c(C)c(S(=O)(=O)N2CCNC(=O)C2)c1C	–	–	–	–	–	·	·	·	·
O=C(Cn1nc(-c2ccco2)ccc1=O)Nc1cc(C(F)(F)F)ccc1Cl	–	–	–	·	–	–	·	·	·
CCOC(=O)C1=C(C)Nc2sc(C(=O)c3ccc(OC)cc3)c(N)c2C1c1ccc(C(=O)OC)cc1 (stereo unspecified)	–	–	–	–	–	–	·	·	·
Cc1cccc(-c2cccc(NC(=O)C3CCCN(C(=O)c4csc(C)n4)C3)c2)c1 (stereo unspecified)	–	–	–	–	–	–	·	·	·
O=c1oc(Nc2cccc(F)c2)nc2ccccc12	–	–	–	·	–	–	·	·	·
Nc1c(C(=O)O)sc2nc(-c3ccccc3)cc(-c3ccc(Cl)cc3)c12	–	–	–	–	–	–	·	·	·
COc1ccc(C(=O)NCCc2ccccc2)cc1[N+](=O)[O-]	–	–	–	–	–	–	·	·	·
CN(C)NC(=S)Nc1ccc2nc(-c3ccccn3)c(-c3ccccn3)nc2c1	–	–	–	–	–	–	·	·	·
N=C1/C(=C\c2ccc(-c3cccc(Cl)c3)o2)C(=O)N=C2SC=C(c3ccccc3)N12	–	–	65.9	–	37.8	–	73.3	–	48.8	CSN5 deneddyl=64.5;MMP-2 counter-2=–;Thrombin cntr=23.4
COc1ccc(NC(=O)C(c2ccccc2)n2c(=O)c(-c3cc4ccccc4[nH]3)nc3ccccc32)cc1 (stereo unspecified)	–	–	·	·	–	·	·	·	·
O=C(N/N=C/c1ccc(-c2ccc(S(=O)(=O)Nc3ncccn3)cc2)o1)c1cc2ccccc2cc1O	6.8	–	50.4	–	–	–	50.9	–	–	TbMetRS confirm=29.7;Jurkat cytotox=–;Tb MetRS inh FP=26.6
SMILES	Tb MetRS inh	HNF4A DNA FP	Rpn11 inh	Neddylation inh	CSN deneddyl inh	PREPL inhibitor	Rpn11 inh conf	MMP-2 counter-1	Thrombin FP	others
COCc1cc(C)nc2sc(C(=O)N3CCCCC3)c(N)c12	–	–	–	–	–	–	·	·	·
CCN(CC)CCOC(=O)c1ccc(N/C=C(/C#N)c2nc(-c3ccc(OC)c(OC)c3)cs2)cc1	–	–	95.4	63.8	126.4	–	70.4	–	56.7	CSN5 deneddyl=–;MMP-2 counter-2=-42.1;Thrombin cntr=–
COc1cc2c(C#CCO)c(-c3ccc(C#N)cc3)oc(=O)c2cc1OC	–	–	56.0	74.7	–	–	–	–	–	Neddyl inh conf=+
COc1ccc(/C=C2/Sc3ccc(C(=O)NCCN4CCCCCC4)cc3NC2=O)cc1	–	–	70.0	–	–	–	–	–	–
CC(C)NC(=O)c1ccc(S(=O)(=O)N(C)C)cc1	–	–	39.2	–	–	–	–	–	–
COc1cccc(CN2c3ccc(Br)cc3C(=O)CS2(=O)=O)c1	–	–	94.3	–	–	–	–	–	–
